Series [1] can be described thus: Permeability of the compound by PAMPA. The settings on record: read-out: permeability. It is filed as ADME. The procedure, abridged: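 Donor buffers were set to pH 5.0, 6.2 and 7.4 with NaOH, and ASB7.4 buffer was used as acceptor. Filters (0.45 pore, 125 μm thick) were lipid-coated. A 10 mM DMSO stock was diluted to 41.7 μM in donor buffer. The sandwich was incubated 4 h without stirring. Reference, donor and acceptor concentrations were read in duplicate by UV plate reader, and ratings were assigned from permeation velocity.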

A short description of series [2]: Metabolic stability in human liver microsomes at 1 uM up to 60 mins by LC/MS/MS analysis relative to hepatic blood flow. It is filed as ADME, Microsome. As to conditions: read-out: Stability.
A short description of series [3]: Metabolic stability in rat liver microsomes at 1 uM up to 60 mins by LC/MS/MS analysis relative to hepatic blood flow. It is filed as ADME, Microsome. The settings on record: read-out: Stability. In general terms: Microsomes from liver hold many membrane-bound enzymes, among them those of drug oxidation.
For another series, the target named is Cytochrome P450 3A4 (Homo sapiens, UniProt P08684). The experiment in a line: Inhibition of CYP3A4 in human liver microsomes using 7-benzyloxy-4-(trifluoromethyl)-coumarin as substrate after 30 mins by LC/MS/MS analysis. It is filed as ADME, Microsome.
The target of another series is Cytochrome P450 2D6 (Homo sapiens, UniProt P10635). The series is described as follows: Inhibition of CYP2D6 in human liver microsomes using 3-[2-(N,N-diethyl-N-methylamino)ethyl]-7- methoxy-4-methylcoumarin as substrate after 45 mins by LC/MS/MS analysis. It is filed as ADME, Microsome.
The next series addresses Cytochrome P450 2C9 (Homo sapiens, UniProt P11712). The series is described as follows: Inhibition of CYP2C9 in human liver microsomes using 7-methoxy-4-(trifluoromethyl)-coumarin as substrate after 45 mins by LC/MS/MS analysis. It is filed as ADME, Microsome.
The target in another series is Cytochrome P450 2C19 (Homo sapiens, UniProt P33261). The experiment in a line: Inhibition of CYP2C19 in human liver microsomes using 7-ethoxy-3-cyanocoumarin as substrate after 45 mins by LC/MS/MS analysis. It is filed as ADME, Microsome.
Series [4] deals with Sodium/hydrogen exchanger 1 (Homo sapiens, UniProt P19634). The series is described as follows: Inhibition of NHE1 in human HT-29 cells assessed as intracellular pH change after 30 mins. It is filed as cell-based.

Each structure is given as a SMILES string.

One may read the IC50 as the concentration at which inhibition is half-maximal.

Cytochrome P450 3A4, sequence (P08684 whole entry): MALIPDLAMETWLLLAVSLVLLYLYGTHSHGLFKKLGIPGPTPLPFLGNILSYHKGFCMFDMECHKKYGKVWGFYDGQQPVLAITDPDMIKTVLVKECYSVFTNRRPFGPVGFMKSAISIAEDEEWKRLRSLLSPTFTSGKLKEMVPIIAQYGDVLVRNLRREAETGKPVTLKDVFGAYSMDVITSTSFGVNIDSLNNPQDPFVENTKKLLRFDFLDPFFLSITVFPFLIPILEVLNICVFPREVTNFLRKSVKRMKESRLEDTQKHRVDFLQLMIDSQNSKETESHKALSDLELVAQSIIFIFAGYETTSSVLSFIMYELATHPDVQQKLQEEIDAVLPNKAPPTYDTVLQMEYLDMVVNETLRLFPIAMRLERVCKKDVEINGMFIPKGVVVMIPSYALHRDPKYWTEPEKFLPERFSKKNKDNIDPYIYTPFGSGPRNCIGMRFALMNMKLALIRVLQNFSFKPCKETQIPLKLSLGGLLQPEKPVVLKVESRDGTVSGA
Cytochrome P450 2C19, sequence (P33261 whole entry): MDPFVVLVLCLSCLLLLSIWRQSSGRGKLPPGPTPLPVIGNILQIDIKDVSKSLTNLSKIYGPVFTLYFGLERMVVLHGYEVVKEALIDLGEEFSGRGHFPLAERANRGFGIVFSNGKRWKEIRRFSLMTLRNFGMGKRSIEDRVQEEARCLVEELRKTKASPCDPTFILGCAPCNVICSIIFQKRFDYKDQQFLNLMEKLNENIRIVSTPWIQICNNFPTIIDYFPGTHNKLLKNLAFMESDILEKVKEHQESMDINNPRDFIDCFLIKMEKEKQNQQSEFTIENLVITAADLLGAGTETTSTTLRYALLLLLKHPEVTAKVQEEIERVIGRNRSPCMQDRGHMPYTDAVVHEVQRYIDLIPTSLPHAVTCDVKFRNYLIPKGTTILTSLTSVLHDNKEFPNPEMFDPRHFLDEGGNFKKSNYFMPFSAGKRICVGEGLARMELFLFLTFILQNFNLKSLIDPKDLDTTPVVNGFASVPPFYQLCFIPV
Cytochrome P450 2D6, sequence (P10635 whole entry): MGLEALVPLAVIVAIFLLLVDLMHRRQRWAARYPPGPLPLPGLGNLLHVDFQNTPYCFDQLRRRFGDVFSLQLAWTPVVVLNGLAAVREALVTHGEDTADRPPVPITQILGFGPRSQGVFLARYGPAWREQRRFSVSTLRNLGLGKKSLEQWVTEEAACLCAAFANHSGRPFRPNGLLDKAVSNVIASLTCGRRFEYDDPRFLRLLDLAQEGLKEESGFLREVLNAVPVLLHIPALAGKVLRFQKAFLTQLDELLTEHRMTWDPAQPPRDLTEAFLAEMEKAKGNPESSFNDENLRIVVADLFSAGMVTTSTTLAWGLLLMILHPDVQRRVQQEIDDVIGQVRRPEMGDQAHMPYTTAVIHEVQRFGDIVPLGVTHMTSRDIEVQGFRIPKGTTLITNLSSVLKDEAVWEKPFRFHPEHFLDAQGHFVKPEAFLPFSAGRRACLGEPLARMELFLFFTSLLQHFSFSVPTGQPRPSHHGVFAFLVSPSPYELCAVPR
Cytochrome P450 2C9, sequence (P11712 whole entry): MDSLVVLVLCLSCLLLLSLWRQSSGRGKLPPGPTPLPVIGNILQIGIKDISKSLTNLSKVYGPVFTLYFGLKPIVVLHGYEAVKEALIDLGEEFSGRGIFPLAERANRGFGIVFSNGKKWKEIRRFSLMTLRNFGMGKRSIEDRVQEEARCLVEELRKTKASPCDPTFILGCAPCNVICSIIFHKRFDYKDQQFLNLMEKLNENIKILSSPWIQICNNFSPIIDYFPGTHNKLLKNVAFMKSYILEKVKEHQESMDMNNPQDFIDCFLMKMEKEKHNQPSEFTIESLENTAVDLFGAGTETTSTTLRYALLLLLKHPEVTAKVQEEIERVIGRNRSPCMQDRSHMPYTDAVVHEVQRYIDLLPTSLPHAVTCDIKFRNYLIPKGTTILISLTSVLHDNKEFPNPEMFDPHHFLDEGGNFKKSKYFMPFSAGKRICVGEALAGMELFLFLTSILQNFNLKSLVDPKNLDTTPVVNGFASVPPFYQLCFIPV
Sodium/hydrogen exchanger 1, sequence (P19634 whole entry): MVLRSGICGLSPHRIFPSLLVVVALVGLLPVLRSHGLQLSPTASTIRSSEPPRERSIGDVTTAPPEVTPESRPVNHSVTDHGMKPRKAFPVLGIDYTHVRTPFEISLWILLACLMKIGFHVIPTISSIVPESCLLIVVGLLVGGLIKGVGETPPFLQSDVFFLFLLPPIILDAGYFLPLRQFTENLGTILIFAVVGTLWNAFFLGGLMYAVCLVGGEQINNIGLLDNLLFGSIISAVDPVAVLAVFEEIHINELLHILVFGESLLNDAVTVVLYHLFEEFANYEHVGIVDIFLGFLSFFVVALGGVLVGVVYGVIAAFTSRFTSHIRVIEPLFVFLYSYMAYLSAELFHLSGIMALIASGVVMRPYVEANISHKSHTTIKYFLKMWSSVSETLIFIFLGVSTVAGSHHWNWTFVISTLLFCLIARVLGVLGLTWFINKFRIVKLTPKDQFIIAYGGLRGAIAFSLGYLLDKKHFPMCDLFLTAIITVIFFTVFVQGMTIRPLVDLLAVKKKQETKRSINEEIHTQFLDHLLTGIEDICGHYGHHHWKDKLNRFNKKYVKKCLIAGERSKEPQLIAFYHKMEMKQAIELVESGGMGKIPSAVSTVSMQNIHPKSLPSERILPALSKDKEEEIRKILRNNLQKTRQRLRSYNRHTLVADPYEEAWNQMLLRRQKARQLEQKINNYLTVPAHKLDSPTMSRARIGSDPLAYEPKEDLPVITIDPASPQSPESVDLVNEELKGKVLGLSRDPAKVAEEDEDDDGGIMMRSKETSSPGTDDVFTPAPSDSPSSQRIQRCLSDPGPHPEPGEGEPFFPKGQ

For the molecule `N=C(N)NC(=O)c1ccc(C2CCN(C(=O)C3CC3)CC2)c(C(F)(F)F)c1`, in series [1], the Papp was at least 20 nm/s. The hepatic extraction ratio at 1 h, 1 µM in series [2] was below 0.11; in series [3], below 0.056. Besides, the IC50 against Cytochrome P450 3A4 turned out to be 16 µM; on Cytochrome P450 2D6 it was 17 µM; against Cytochrome P450 2C9, 6 µM; on Cytochrome P450 2C19, 5 µM.
Turning to `N=C(N)NC(=O)c1ccc(C2CCN(C(=O)c3cccc(Cl)c3)CC2)c(C(F)(F)F)c1`, the IC50 in series [4] is 0.385 µM.
Consider `CS(=O)(=O)c1cccc(C(=O)N2CCC(c3ccc(C(=O)NC(=N)N)cc3C(F)(F)F)CC2)c1`, for which the Papp in series [1] is below 20 nm/s. Also, the hepatic extraction ratio at 1 h, 1 µM in series [2] worked out at 0.15; in series [3], 0.14. Moreover, the IC50 against Cytochrome P450 3A4 was above 30 µM; against Cytochrome P450 2D6, above 30 µM; at Cytochrome P450 2C9, above 30 µM; against Cytochrome P450 2C19, above 30 µM; in series [4] it was 0.06 µM.
For `N=C(N)NC(=O)c1ccc(C2CCN(C(=O)c3ccc(-c4cnco4)cc3)CC2)c(C(F)(F)F)c1`, the IC50 in series [4] was determined as 0.102 µM.
Same read-out and setting: next, `COc1cc(C2CCN(C(C)=O)CC2)c(C(F)(F)F)cc1C(=O)NC(=N)N`: 0.019 µM; `N=C(N)NC(=O)c1ccc(C2CCN(C(=O)c3ccc(-n4ccnc4)cc3)CC2)c(C(F)(F)F)c1`: 0.065 µM.
In the case of `N=C(N)NC(=O)c1ccc(C2CCN(C(=O)c3ccncc3)CC2)c(C(F)(F)F)c1`, the Papp in series [1] is at least 20 nm/s. Further, the hepatic extraction ratio at 1 h, 1 µM is below 0.11 in series [2] and 0.12 in series [3]. The IC50 was above 30 µM against Cytochrome P450 3A4; 11 µM at Cytochrome P450 2D6; 0.4 µM against Cytochrome P450 2C9; 0.06 µM on Cytochrome P450 2C19; 0.018 µM in series [4].
Turning to `CN(C)S(=O)(=O)c1ccc(C(=O)N2CCC(c3ccc(C(=O)NC(=N)N)cc3C(F)(F)F)CC2)cc1`, the Papp in series [1] was at least 20 nm/s.
Turning to `CNC(=O)c1ccc(C(=O)N2CCC(c3ccc(C(=O)NC(=N)N)cc3C(F)(F)F)CC2)cc1`, the Papp in series [1] was below 20 nm/s. Besides, in series [4], the IC50 amounted to 0.052 µM.
For the molecule `N=C(N)NC(=O)c1ccc(C2CCN(C(=O)c3ccccn3)CC2)c(C(F)(F)F)c1`, the Papp in series [1] is at least 20 nm/s. For the same molecule, the hepatic extraction ratio at 1 h, 1 µM in series [2] was 0.49; in series [3] it was below 0.06. Also, the IC50 against Cytochrome P450 3A4 is above 30 µM; on Cytochrome P450 2D6 it was 27 µM; at Cytochrome P450 2C9, 3 µM; against Cytochrome P450 2C19, 26 µM; in series [4], 0.018 µM.
Regarding `CC(C)C(=O)N1CCC(c2ccc(C(=O)NC(=N)N)cc2C(F)(F)F)CC1`, in series [1], the Papp is at least 20 nm/s. The hepatic extraction ratio at 1 h, 1 µM in series [2] is below 0.11; in series [3] it was 0.39. For the same molecule, the IC50 on Cytochrome P450 3A4 is 0.4 µM; against Cytochrome P450 2D6 it was above 30 µM; against Cytochrome P450 2C9, 7 µM; in series [4] it was 0.028 µM.
Consider `COc1ccc(C(=O)N2CCC(c3ccc(C(=O)NC(=N)N)cc3C(F)(F)F)CC2)cc1`, for which the Papp in series [1] is at least 20 nm/s. The IC50 in series [4] came to 0.132 µM.
Regarding `CCCC(=O)N1CCC(c2ccc(C(=O)NC(=N)N)cc2C(F)(F)F)CC1`, the IC50 in series [4] was determined as 0.029 µM.
On to `CC(C)CC(=O)N1CCC(c2ccc(C(=O)NC(=N)N)cc2C(F)(F)F)CC1`, for which the IC50 in series [4] is 0.047 µM.
On to `N=C(N)NC(=O)c1ccc(C2CCN(C(=O)c3ccc(O)cc3)CC2)c(C(F)(F)F)c1`, for which, in series [1], the Papp is below 20 nm/s. Also, the hepatic extraction ratio at 1 h, 1 µM in series [2] stood at 0.27; in series [3], 0.11. The IC50 in series [4] was 0.021 µM.
Regarding `N=C(N)NC(=O)c1ccc(C2CCN(C(=O)c3cccc(-c4cnco4)c3)CC2)c(C(F)(F)F)c1`, the IC50 in series [4] turned out to be 0.033 µM.
On to `N=C(N)NC(=O)c1ccc(C2CCN(C(=O)c3cccnc3)CC2)c(C(F)(F)F)c1`, for which the Papp in series [1] is below 20 nm/s. Besides, the hepatic extraction ratio at 1 h, 1 µM in series [2] was 0.33; in series [3], below 0.06. The IC50 is above 30 µM on Cytochrome P450 3A4; above 30 µM at Cytochrome P450 2D6; 13 µM against Cytochrome P450 2C9; above 30 µM against Cytochrome P450 2C19; 0.018 µM in series [4].
`CNS(=O)(=O)c1ccc(C(=O)N2CCC(c3ccc(C(=O)NC(=N)N)cc3C(F)(F)F)CC2)cc1`: the Papp in series [1] was below 20 nm/s. Besides, in series [4], the IC50 turned out to be 0.03 µM.
For `Cc1cc(C(=O)N2CCC(c3ccc(C(=O)NC(=N)N)cc3C(F)(F)F)CC2)nn1C`, the Papp in series [1] was below 20 nm/s. Further, the hepatic extraction ratio at 1 h, 1 µM turned out to be 0.68 in series [2] and 0.78 in series [3]. Also, in series [4], the concentration for half-maximal inhibition (IC50) is 0.027 µM.
On to `N=C(N)NC(=O)c1ccc(C2CCN(C(=O)C3CCCC3)CC2)c(C(F)(F)F)c1`, for which the IC50 in series [4] turned out to be 0.064 µM.
Consider `N=C(N)NC(=O)c1ccc(C2CCN(C(=O)c3ccccc3Cl)CC2)c(C(F)(F)F)c1`, for which, in series [4], the IC50 worked out at 0.108 µM.
Consider `N#Cc1ccccc1C(=O)N1CCC(c2ccc(C(=O)NC(=N)N)cc2C(F)(F)F)CC1`, for which the Papp in series [1] is at least 20 nm/s. Moreover, the hepatic extraction ratio at 1 h, 1 µM in series [2] was 0.4; in series [3] it was below 0.06. Besides, the IC50 against Cytochrome P450 3A4 was above 30 µM; against Cytochrome P450 2D6 it was 10 µM; against Cytochrome P450 2C9, 4 µM; at Cytochrome P450 2C19, 16 µM; in series [4], 0.061 µM.
With `N=C(N)NC(=O)c1ccc(C2CCN(C(=O)c3ccccc3)CC2)c(C(F)(F)F)c1`, the Papp in series [1] is at least 20 nm/s. Moreover, the hepatic extraction ratio at 1 h, 1 µM in series [2] is 0.67; in series [3] it was 0.46. Moreover, the IC50 is above 30 µM on Cytochrome P450 3A4; above 30 µM against Cytochrome P450 2D6; 7 µM at Cytochrome P450 2C9; 5 µM on Cytochrome P450 2C19; 0.068 µM in series [4].
Consider `CN(C)C(=O)c1ccc(C(=O)N2CCC(c3ccc(C(=O)NC(=N)N)cc3C(F)(F)F)CC2)cc1`, for which the Papp in series [1] was below 20 nm/s. In addition, in series [4], the IC50 was 0.05 µM.
On to `N=C(N)NC(=O)c1ccc(C2CCN(C(=O)c3ccc(C(F)(F)F)cc3)CC2)c(C(F)(F)F)c1`, for which the IC50 in series [4] came out at 0.32 µM.
As to `Cn1cncc1C(=O)N1CCC(c2ccc(C(=O)NC(=N)N)cc2C(F)(F)F)CC1`, the Papp in series [1] is below 20 nm/s. The hepatic extraction ratio at 1 h, 1 µM in series [2] is 0.23; in series [3], below 0.056. Further, the IC50 against Cytochrome P450 3A4 is 3 µM; against Cytochrome P450 2D6, above 30 µM; against Cytochrome P450 2C9, 25 µM; against Cytochrome P450 2C19, 15 µM; in series [4] it was 0.018 µM.
As to `N=C(N)NC(=O)c1ccc(C2CCN(C(=O)c3ccc(S(N)(=O)=O)cc3)CC2)c(C(F)(F)F)c1`, in series [1], the Papp was below 20 nm/s. The figures for the hepatic extraction ratio at 1 h, 1 µM in series [2] and in series [3] were 0.24 and 0.07, respectively. Moreover, the IC50 against Cytochrome P450 3A4 was 24 µM; against Cytochrome P450 2D6, above 30 µM; against Cytochrome P450 2C9 it was 16 µM; at Cytochrome P450 2C19, above 30 µM; in series [4] it was 0.014 µM.
`N=C(N)NC(=O)c1ccc(C2CCN(C(=O)c3ccc(-c4ccccc4)cc3)CC2)c(C(F)(F)F)c1`: the IC50 in series [4] came to 4.71 µM.
On to `CCC(=O)N1CCC(c2ccc(C(=O)NC(=N)N)cc2S(C)(=O)=O)CC1`, for which the IC50 in series [4] amounted to 0.029 µM.
For the molecule `CC(=O)N1CCC(c2ccc(C(=O)NC(=N)N)cc2S(C)(=O)=O)CC1`, in series [4], the IC50 amounted to 0.022 µM.
On to `N=C(N)NC(=O)c1ccc(C2CCN(C(=O)c3ccc(C(N)=O)cc3)CC2)c(C(F)(F)F)c1`, for which the Papp in series [1] is below 20 nm/s. Moreover, the hepatic extraction ratio at 1 h, 1 µM in series [2] was 0.24; in series [3], below 0.056. Besides, the IC50 came to 24.5 µM against Cytochrome P450 3A4; 12 µM on Cytochrome P450 2D6; 4 µM on Cytochrome P450 2C9; 28 µM on Cytochrome P450 2C19; 0.026 µM in series [4].
As to `N=C(N)NC(=O)c1ccc(C2CCN(C(=O)c3ccc(Cl)cc3)CC2)c(C(F)(F)F)c1`, in series [4], the IC50 stood at 0.306 µM.
Regarding `N=C(N)NC(=O)c1ccc(C2CCN(C(=O)c3ccc[nH]3)CC2)c(C(F)(F)F)c1`, in series [4], the IC50 was 0.045 µM.
For `N=C(N)NC(=O)c1ccc(C2CCN(C(=O)c3ccc(F)cc3)CC2)c(C(F)(F)F)c1`, the Papp in series [1] was at least 20 nm/s. The hepatic extraction ratio at 1 h, 1 µM in series [2] was determined as 0.32; in series [3] it was 0.3. Besides, the IC50 was 6 µM against Cytochrome P450 3A4, above 30 µM on Cytochrome P450 2D6, 8 µM against Cytochrome P450 2C9 and 11 µM against Cytochrome P450 2C19.
As for `CS(=O)(=O)c1ccccc1C(=O)N1CCC(c2ccc(C(=O)NC(=N)N)cc2C(F)(F)F)CC1`, the IC50 in series [4] is 0.058 µM.
Consider `N=C(N)NC(=O)c1ccc(C2CCN(C(=O)c3ccc(O)nc3)CC2)c(C(F)(F)F)c1`, for which the Papp in series [1] is below 20 nm/s. The hepatic extraction ratio at 1 h, 1 µM is 0.18 in series [2] and 0.1 in series [3]. Further, the IC50 against Cytochrome P450 3A4 is above 30 µM; on Cytochrome P450 2D6 it was above 30 µM; on Cytochrome P450 2C9 it was 29 µM; on Cytochrome P450 2C19, above 30 µM; in series [4] it was 0.019 µM.

(Values after ChEMBL document CHEMBL2169836 (J Med Chem, 2012).)
